# In ChEMBL document CHEMBL1649395, “Synthesis and antibacterial activity of novel ketolides with 11,12-sulfur contained aryl alkyl side chains” (2011):
# Legend:
# Format in all cases: functional
# [1] = test system: Streptococcus pneumoniae; assay: Antibacterial activity against erythromycin-susceptible Streptococcus pneumoniae ATCC 49619 by broth microdilution method
# Procedure, shortened: (§1)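 Strains were ATCC reference strains or clinical isolates from China's national antimicrobial resistance surveillance network (MOHNARIN). In vitro activity was measured by broth microdilution following NCCLS recommendations. Results are reported as minimum inhibitory concentration (MIC) in mg/L.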
# [2] = test system: Staphylococcus epidermidis; assay: Antibacterial activity against methicillin-resistant Staphylococcus epidermidis 07R066 by broth microdilution method
# Procedure, shortened: (§2)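 Clinical isolates were supplied by China's Ministry of Health National Antimicrobial Resistance Investigation Net (MOHNARIN). Activity was reported as minimum inhibitory concentration (MIC), determined by broth microdilution following NCCLS recommendations.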
# [3] = test system: Staphylococcus epidermidis; assay: Antibacterial activity against methicillin-susceptible Staphylococcus epidermidis 07T202 by broth microdilution method; procedure, shortened: as §1
# [4] = test system: Staphylococcus aureus; assay: Antibacterial activity against methicillin-susceptible Staphylococcus aureus ATCC 29213 by broth microdilution method; procedure, shortened: as §1
# [5] = test system: Streptococcus pyogenes; assay: Antibacterial activity against erythromycin-susceptible Streptococcus pyogenes 07U086 by broth microdilution method; procedure, shortened: as §1
# [6] = test system: Haemophilus influenzae; assay: Antibacterial activity against erythromycin-susceptible Haemophilus influenzae 07O339 by broth microdilution method; procedure, shortened: as §1
# [7] = test system: Haemophilus influenzae; assay: Antibacterial activity against erythromycin-susceptible Haemophilus influenzae 07O114 by broth microdilution method; procedure, shortened: as §1
# [8] = test system: Haemophilus influenzae; assay: Antibacterial activity against erythromycin-susceptible Haemophilus influenzae ATCC 49247 by broth microdilution method; procedure, shortened: as §1
# [9] = test system: Staphylococcus aureus; assay: Antibacterial activity against methicillin-susceptible Staphylococcus aureus ANS46 by broth microdilution method; procedure, shortened: as §1
# [10] = test system: Staphylococcus epidermidis; assay: Antibacterial activity against methicillin-susceptible Staphylococcus epidermidis 07C134 by broth microdilution method; procedure, shortened: as §2
# [11] = test system: Haemophilus influenzae; assay: Antibacterial activity against erythromycin-susceptible Haemophilus influenzae 07O394 by broth microdilution method; procedure, shortened: as §1
# [12] = test system: Staphylococcus epidermidis; assay: Antibacterial activity against methicillin-resistant Staphylococcus epidermidis 07A066 by broth microdilution method; procedure, shortened: as §2
# [13] = test system: Streptococcus pyogenes; assay: Antibacterial activity against erythromycin-susceptible Streptococcus pyogenes 07U084 by broth microdilution method; procedure, shortened: as §1
# [14] = test system: Streptococcus pneumoniae; assay: Antibacterial activity against erythromycin-susceptible Streptococcus pneumoniae 07H252 by broth microdilution method; procedure, shortened: as §1
# [15] = test system: Streptococcus pyogenes; assay: Antibacterial activity against erythromycin-resistant Streptococcus pyogenes 03-233 by broth microdilution method; procedure, shortened: as §2
# [16] = test system: Streptococcus pneumoniae; assay: Antibacterial activity against erythromycin-resistant Streptococcus pneumoniae 07P390 by broth microdilution method; procedure, shortened: as §2
# [17] = test system: Streptococcus pyogenes; assay: Antibacterial activity against erythromycin-resistant Streptococcus pyogenes 01-533 by broth microdilution method; procedure, shortened: as §2
# [18] = test system: Streptococcus pneumoniae; assay: Antibacterial activity against erythromycin-resistant Streptococcus pneumoniae 07D201 by broth microdilution method; procedure, shortened: as §2
structure (smiles),measurement,setting,value
CC[C@H]1OC(=O)[C@H](C)C(=O)[C@H](C)[C@@H](O[C@@H]2O[C@H](C)C[C@H](N(C)C)[C@H]2O)[C@@](C)(OC)C[C@@H](C)C(=O)[C@H](C)[C@H]2N(CCCSc3nc4ccccc4[nH]3)C(=O)O[C@]12C,MIC,[1],0.016 µg/mL
same,MIC,[2],0.062 µg/mL
same,MIC,[3],> 16 µg/mL
same,MIC,[4],0.125 µg/mL
same,MIC,[5],0.016 µg/mL
same,MIC,[6],2 µg/mL
same,MIC,[7],2 µg/mL
same,MIC,[8],4 µg/mL
same,MIC,[9],> 16 µg/mL
same,MIC,[10],0.062 µg/mL
same,MIC,[11],2 µg/mL
same,MIC,[12],0.125 µg/mL
same,MIC,[13],0.016 µg/mL
CC[C@H]1OC(=O)[C@H](C)C(=O)[C@H](C)[C@@H](O[C@@H]2O[C@H](C)C[C@H](N(C)C)[C@H]2O)[C@@](C)(OC)C[C@@H](C)C(=O)[C@H](C)[C@H]2N(CCCSc3nc4cc(OC)ccc4s3)C(=O)O[C@]12C,MIC,[1],0.125 µg/mL
same,MIC,[2],0.25 µg/mL
same,MIC,[3],16 µg/mL
same,MIC,[4],0.5 µg/mL
same,MIC,[5],0.062 µg/mL
same,MIC,[6],16 µg/mL
same,MIC,[7],16 µg/mL
same,MIC,[8],16 µg/mL
same,MIC,[9],> 16 µg/mL
same,MIC,[10],0.25 µg/mL
same,MIC,[11],16 µg/mL
same,MIC,[12],0.5 µg/mL
same,MIC,[13],0.062 µg/mL
CC[C@H]1OC(=O)[C@H](C)C(=O)[C@H](C)[C@@H](O[C@@H]2O[C@H](C)C[C@H](N(C)C)[C@H]2O)[C@@](C)(OC)C[C@@H](C)C(=O)[C@H](C)[C@H]2N(CCCSc3nc(-c4ccccc4)cs3)C(=O)O[C@]12C,MIC,[1],0.25 µg/mL
same,MIC,[14],0.5 µg/mL
same,MIC,[2],0.5 µg/mL
same,MIC,[3],32 µg/mL
same,MIC,[15],32 µg/mL
same,MIC,[16],0.25 µg/mL
same,MIC,[4],0.5 µg/mL
same,MIC,[5],0.25 µg/mL
same,MIC,[6],32 µg/mL
same,MIC,[7],32 µg/mL
same,MIC,[8],16 µg/mL
same,MIC,[9],32 µg/mL
same,MIC,[17],1 µg/mL
same,MIC,[10],0.5 µg/mL
same,MIC,[11],32 µg/mL
same,MIC,[18],8 µg/mL
same,MIC,[12],0.5 µg/mL
same,MIC,[13],0.25 µg/mL
CC[C@H]1OC(=O)[C@H](C)C(=O)[C@H](C)[C@@H](O[C@@H]2O[C@H](C)C[C@H](N(C)C)[C@H]2O)[C@@](C)(OC)C[C@@H](C)C(=O)[C@H](C)[C@H]2N(CCCSc3nncs3)C(=O)O[C@]12C,MIC,[1],≤ 0.016 µg/mL
same,MIC,[14],2 µg/mL
same,MIC,[2],0.5 µg/mL
same,MIC,[3],> 16 µg/mL
same,MIC,[15],> 16 µg/mL
same,MIC,[16],0.5 µg/mL
same,MIC,[4],0.25 µg/mL
same,MIC,[5],0.062 µg/mL
same,MIC,[6],2 µg/mL
same,MIC,[7],2 µg/mL
same,MIC,[8],2 µg/mL
same,MIC,[9],> 16 µg/mL
same,MIC,[17],1 µg/mL
same,MIC,[10],0.25 µg/mL
same,MIC,[11],2 µg/mL
same,MIC,[18],> 16 µg/mL
same,MIC,[12],0.25 µg/mL
same,MIC,[13],0.062 µg/mL
CC[C@H]1OC(=O)[C@H](C)C(=O)[C@H](C)[C@@H](O[C@@H]2O[C@H](C)C[C@H](N(C)C)[C@H]2O)[C@@](C)(OC)C[C@@H](C)C(=O)[C@H](C)[C@H]2N(CCCSc3ccccn3)C(=O)O[C@]12C,MIC,[1],0.016 µg/mL
same,MIC,[2],0.125 µg/mL
same,MIC,[3],> 16 µg/mL
same,MIC,[4],0.125 µg/mL
same,MIC,[5],0.016 µg/mL
same,MIC,[6],4 µg/mL
same,MIC,[7],8 µg/mL
same,MIC,[8],8 µg/mL
same,MIC,[9],> 16 µg/mL
same,MIC,[10],0.125 µg/mL
same,MIC,[11],8 µg/mL
same,MIC,[12],0.125 µg/mL
same,MIC,[13],0.016 µg/mL
CC[C@H]1OC(=O)[C@H](C)C(=O)[C@H](C)[C@@H](O[C@@H]2O[C@H](C)C[C@H](N(C)C)[C@H]2O)[C@@](C)(OC)C[C@@H](C)C(=O)[C@H](C)[C@H]2N(CCCSc3nc(-c4ccccc4)c(-c4ccccc4)o3)C(=O)O[C@]12C,MIC,[1],1 µg/mL
same,MIC,[2],4 µg/mL
same,MIC,[3],> 16 µg/mL
same,MIC,[4],4 µg/mL
same,MIC,[5],0.5 µg/mL
same,MIC,[6],> 16 µg/mL
same,MIC,[7],> 16 µg/mL
same,MIC,[8],> 16 µg/mL
same,MIC,[9],> 16 µg/mL
same,MIC,[10],4 µg/mL
same,MIC,[11],> 16 µg/mL
same,MIC,[12],2 µg/mL
same,MIC,[13],0.5 µg/mL
CC[C@H]1OC(=O)[C@H](C)C(=O)[C@H](C)[C@@H](O[C@@H]2O[C@H](C)C[C@H](N(C)C)[C@H]2O)[C@@](C)(OC)C[C@@H](C)C(=O)/C(C)=C/[C@]1(C)OC(=O)NCCCSc1nc2cc([N+](=O)[O-])ccc2[nH]1,MIC,[1],0.125 µg/mL
same,MIC,[2],1 µg/mL
same,MIC,[3],> 16 µg/mL
same,MIC,[4],1 µg/mL
same,MIC,[5],0.125 µg/mL
same,MIC,[6],> 16 µg/mL
same,MIC,[7],16 µg/mL
same,MIC,[8],16 µg/mL
same,MIC,[9],> 16 µg/mL
same,MIC,[10],1 µg/mL
same,MIC,[11],> 16 µg/mL
same,MIC,[12],1 µg/mL
same,MIC,[13],0.125 µg/mL
